The values below come from ChEMBL document CHEMBL1158698, “Chinikomycins A and B: isolation, structure elucidation, and biological activity of novel antibiotics from a marine Streptomyces sp. isolate M045” (J Nat Prod, 2005).

The structures appear in SMILES notation. Converted amounts (≈) assume the structure as drawn. The source made the active and inactive calls. No cut-off for these calls is given here. Some results are limits rather than exact numbers.

In general, IC50 refers to the concentration needed to halve the response being measured. A higher IC50 goes with lower potency.

For test [1], the system named is Bacillus subtilis. The test can be described thus: Antimicrobial activity against Bacillus subtilis at 40 ug/plate. The format is functional, organism-based. The method, boiled down: (§1)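 Agar plate diffusion test. The stated amount of compound is applied per test plate seeded with the named bacterium, alga or fungus. The read-out is the diameter of the growth-inhibition zone, in mm.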

The subject of test [2] is Encephalomyocarditis virus. The test can be described thus: Antiviral activity against EMC virus infected in human A549 cells assessed as protection against virus-induced cytopathic effect at 100 ug/ml. Format: functional, organism-based. (Cytopathic effects are the visible damage that an infection or toxin causes in cultured cells.)
A short description of test [3]: Antitumor activity against human LXFL 529L cells. The format is functional, cell-based.
The subject of test [4] is Candida albicans. The test can be described thus: Antimicrobial activity against Candida albicans at 40 ug/plate. Format: functional, organism-based. A digest of the protocol:
as §1

In test [5] the test system is Escherichia coli. The experiment in a line: Antimicrobial activity against Escherichia coli at 40 ug/plate. The format is functional, organism-based. A digest of the protocol: as §1
Test [6] concerns Staphylococcus aureus. The experiment in a line: Antimicrobial activity against Staphylococcus aureus at 40 ug/plate. Format: functional, organism-based. A digest of the protocol:
as §1

Test [7] deals with Desmodesmus subspicatus. The experiment in a line: Antimicrobial activity against Scenedesmus subspicatus at 40 ug/plate. Format: functional, organism-based. The method, boiled down: as §1
Test [8] can be described thus: Antitumor activity against human RXF 944L cells. Format: functional, cell-based.
The test system of test [9] is Rhizomucor miehei. The experiment in a line: Antimicrobial activity against Mucor miehei at 40 ug/plate. The format is functional, organism-based. The method, boiled down:
as §1

Test [10] has as its system Streptomyces viridochromogenes. The test can be described thus: Antimicrobial activity against Streptomyces viridochromogenes Tu 57 at 40 ug/plate. The format is functional, organism-based. The method, boiled down: as §1
Test [11] in a line: Antitumor activity against human LXFA 629L cells. The format is functional, cell-based.
Test [12] relates to Chlorella vulgaris. The experiment in a line: Antimicrobial activity against Chlorella vulgaris at 40 ug/plate. The format is functional, organism-based. The method, boiled down: as §1
Test [13] can be described thus: Antitumor activity against human MEXF 462NL cells. The format is functional, cell-based.
A short description of test [14]: Antitumor activity against human MAXF 401NL cells. Format: functional, cell-based.
Test [15] relates to Chlorella sorokiniana. The experiment in a line: Antimicrobial activity against Chlorella sorokiniana at 40 ug/plate. The format is functional, organism-based. The method, boiled down:
as §1

A short description of test [16]: Antitumor activity against human UXF 1138L cells. The format is functional, cell-based.
The subject of test [17] is Rhizomucor miehei. The test can be described thus: Antimicrobial activity against Mucor miehei at 10 ug/plate. Format: functional. A digest of the protocol:
as §1

The test system of test [18] is Chlorella vulgaris. The experiment in a line: Antimicrobial activity against Chlorella vulgaris at 10 ug/plate. The format is functional. A digest of the protocol: as §1
Test [19] relates to Staphylococcus aureus. The experiment in a line: Antimicrobial activity against Staphylococcus aureus at 10 ug/plate. The format is functional. A digest of the protocol: as §1
Test [20] has as its system Desmodesmus subspicatus. The test can be described thus: Antimicrobial activity against Scenedesmus subspicatus at 10 ug/plate. Format: functional. The method, boiled down: as §1
Test [21] deals with Streptomyces viridochromogenes. The experiment in a line: Antimicrobial activity against Streptomyces viridochromogenes Tu 57 at 10 ug/plate. The format is functional. A digest of the protocol:
as §1

Test [22] relates to Candida albicans. The experiment in a line: Antimicrobial activity against Candida albicans at 10 ug/plate. The format is functional. The method, boiled down:
as §1

Test [23] relates to Chlorella sorokiniana. The experiment in a line: Antimicrobial activity against Chlorella sorokiniana at 10 ug/plate. The format is functional. A digest of the protocol:
as §1

The subject of test [24] is Escherichia coli. The test can be described thus: Antimicrobial activity against Escherichia coli at 10 ug/plate. Format: functional. The method, boiled down: as §1
Test [25] relates to Bacillus subtilis. The test can be described thus: Antimicrobial activity against Bacillus subtilis at 10 ug/plate. The format is functional. The method, boiled down:
as §1

Turning to `CCCC[C@@H](C)/C=C(C)/C=C(\C)C(=O)Nc1cc(O)c(/C=C/C=C/C=C/C(=O)NC2=C(O)CCC2=O)c(Cl)c1O` [CHINIKOMYCIN A], the result in test [1], in [2], in test [4], in [5], in [6] and in test [7] was inactive. Moreover, the result in test [9], in [10], in test [12] and in [15] was inactive. The IC50 in [3] is above 6 µg/mL; in [8], 4.02 µg/mL (≈ 7.06 µM); in [11], above 6 µg/mL; in [13], 4.15 µg/mL (≈ 7.29 µM); in [14], 2.41 µg/mL (≈ 4.23 µM); in test [16] it was above 6 µg/mL.

`CCCC[C@@H](C)/C=C(C)/C=C(\C)C(=O)NC1=CC(=O)C(/C=C/C=C/C=C/C(=O)NC2=C(O)CCC2=O)=C(Cl)C1=O` [CHINIKOMYCIN B]: the outcome in test [1], in test [2], in [4], in [5], in [6] and in test [7] was inactive. The result in [9], in test [10], in [12] and in test [15] was inactive. The 50% inhibitory concentration (IC50) in test [3] was above 6 µg/mL; in test [8], above 6 µg/mL; in [11] it was above 6 µg/mL; in test [13], above 6 µg/mL; in test [14], 3.04 µg/mL (≈ 5.36 µM); in [16], above 6 µg/mL.

For the compound `CCCC[C@@H](C)/C=C(C)/C=C(\C)C(=O)NC1=C[C@@](O)(/C=C/C=C/C=C/C(=O)NC2=C(O)CCC2=O)[C@@H]2O[C@@H]2C1=O` [MANUMYCIN A], the “inhibition zone (IZ)” value in test [17], in [18], in [19], in [20], in test [21] and in [22] was 16 mm in each case. The “inhibition zone (IZ)” value in test [23], in [24] and in test [25] was 16 mm each time.
